Ecoli tolC: E. coli tolC mutant growth inhibition | E. coli BW25113 tolC mutant growth, OD615 | growth inhibition, % at 10 µM (by protocol) | 2.2% of 65,000 active | AID 573;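 active = growth inhibition at or above a cutoff equal to the mean over every tested compound plus 3 SD, cut at about 60% in these data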;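 also: growth measured after 20 h incubation at 37 °C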
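Test system: tolC-deleted E. coli BW25113 | Medium: LB with kanamycin 50 µg/mL | Compound dosing: Single concentration, 10 µM final per compound | Schedule: 37 °C, 20 h exposure | Measured by: OD at 615 nm | Evaluation: Percent growth inhibition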
HUVEC inhibit: human endothelial cell proliferation inhibition; HUVEC proliferation, CellTiter-Glo luminescence, 72 h; hits give low values; viability, % at 10 µM (by protocol); 1.1% of 86,000 active; AID 648;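 active = viability at or below 30%; inactive = viability above 30%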
H69AR growth 86K: growth inhibitors of human H69AR lung tumor cells | viability, % at 10 µM | 6% of 85,000 active | AID 598 | H69AR lung tumor viability, ATP luminescence, 72 h; hits give low values;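 active = viability at or below 40%; inactive = viability above 40%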;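 also: multidrug resistant small cell line overexpressing MRP-1 efflux transporter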
Jurkat tox 60K: reduces viability or proliferation of Jurkat cells; Jurkat E6.1 viability, ATP luminescence, 48 h; inhibition, % at 4 µM; 1.2% of 56,000 active;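 active = inhibition above the mean inhibition of all tested compounds plus 3 SD, cut at about 28% in these data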
E coli WT exp: E. coli BW25113 growth inhibition, expanded screen | OD600 absorbance | growth inhibition, % at 100 µM | 0.15% of 98,000 active | AID 710;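 active = growth inhibition above about 50% at one test dose, limit read from the data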;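 also: growth measured after 20 h incubation at 37 °C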
Lung fibro prol: blocks proliferation of human lung fibroblasts. LL 47 human lung fibroblast viability, ATP luminescence; hits give low values. viability, % at 10 µM. 1.1% of 85,000 active;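 active = viability at or below 50% in the single dose screen; inactive = viability above 50%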;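 also: compound exposure lasted 72 h before the ATP readout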
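Material: Human LL 47 lung fibroblast cells | Input: 1,150 cells/well | Buffer or medium: IMEM plus 15% FBS | Compound dosing: 0.1% DMSO in all compound wells | Times: Overnight cell rest, 72 h compound treatment at 37 °C | Signal: CellTiter-Glo luminescence measuring cellular ATP | Measure: % viability versus median cells-only luminescence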
A number is an active result; 0 = inactive; - = not tested or not shown. Compounds with a hit are over-represented: about 6.4% of the library has one in this group of screens.

SMILES	Ecoli tolC	HUVEC inhibit	H69AR growth 86K	Jurkat tox 60K	E coli WT exp	Lung fibro prol
Cc1nc2sc(C(c3ccco3)N3CC(C)OC(C)C3)c(O)n2n1 (centres undefined)	0	-	-	0	0	-
CC(=O)COC(=O)CCc1nc2ccccc2[nH]c1=O	-	0	0	-	0	0
Cc1ccc(CNC(=O)c2cc3c(=O)n(C)c4ccccc4c3n2C)cc1	-	0	0	-	0	0
COc1cccc(NC=C2C(=O)OC(C)(C)OC2=O)c1	0	0	0	0	0	0
CC(C)CC(=O)OCc1cn(-c2ccccc2)nn1	-	-	-	-	0	-
N/C(=N/O)c1nc(N2CCCCC2)nc(N2CCCCC2)n1	0	0	0	0	0	0
Cc1cc(NC(=O)c2cc(-c3ccncc3)nc3c(C)cccc23)no1	0	0	24	78	0	0
CN(C)c1ccc(-c2nnn(Cc3ccccc3Br)n2)cc1	0	0	0	0	0	0
COc1cccc(OCCc2c(C)n[nH]c2C)c1	-	-	-	-	0	-
CCC(CC)NC(=O)c1n[nH]c(=O)c2ccccc12	0	0	0	0	0	-
O=C(Cc1ccccc1)Nc1nc2ccccc2[nH]1	0	0	0	0	0	0
Cn1c(C(=O)NCCc2c[nH]c3ccccc23)cc2sccc21	0	0	0	61.5	0	0
O=C(NC1CCCCC1)N1CCCC(c2nc(-c3ccc(S(=O)(=O)N4CCCC4)cc3)no2)C1 (centres undefined)	0	0	35	0	0	0
Cn1c(SCc2nc3ccccc3n2CCO)nc2ccccc21	0	0	0	0	0	0
Cc1cc(C(=O)Nc2nc3c(s2)CCCC3)cs1	0	0	0	0	0	0
O=C(Nc1cccc(S(=O)(=O)c2cccc(NC(=O)C3CC3)c2)c1)C1CC1	94.0	0	0	0	0	0
COc1ccc(-c2cn3ccccc3n2)cc1OC	0	0	0	0	0	0
COc1ccc(OCC(O)Cn2c(=N)n(Cc3ccccc3)c3ccccc32)cc1 (centres undefined)	66	0	0	0	0	0
CC1OC2(OC1C)C(=O)Nc1ccccc12 (centres undefined)	-	0	0	-	0	0
CCOc1ccc2nc(NC(=O)CSc3nnnn3C3CCCCC3)sc2c1	0	0	1.7	0	0	0
Cn1c(=O)[nH]c(=O)c2c1nc(N1CCC(Cc3ccccc3)CC1)n2Cc1ccccc1	0	0	20	0	0	0
N#CC1=C(N)OC2=C(C(=O)CCC2)C1c1ccncc1 (centres undefined)	0	0	0	0	0	0
Cc1cccc(C(=O)Nc2ccc(O)cc2)c1	0	0	0	0	0	0
O=S1(=O)Nc2c(ccc3cccnc23)-c2ccccc21	100.0	-	-	67.2	80.0	-
COc1cccc(C=NCCNC(=O)c2nonc2N)c1O	0	0	-	-	0	0
SMILES	Ecoli tolC	HUVEC inhibit	H69AR growth 86K	Jurkat tox 60K	E coli WT exp	Lung fibro prol
CCCn1c2ccc(/C(C)=N\O)cc2c2cc(/C(C)=N/O)ccc21	-	0	27	-	0	0
COc1ccc(C(C(=O)Nc2ccc(C(C)C)cc2)N(C)C(=O)CNC(C)=O)cc1 (centres undefined)	-	0	0	-	0	0
Cc1nn(-c2ccccc2)c2sc(C(=O)NCCN3CCOCC3)cc12	0	0	0	0	0	0
CCc1ccc2oc(-c3cc(N)ccc3O)nc2c1	0	0	31.9	0	0	0
CCn1c(SCC(=O)Nc2ccc(NC(=O)c3ccco3)c(OC)c2)nc2ccccc2c1=O	0	0	10.0	0	0	0
COc1cc(C(=O)O/N=C2\CCCc3c2ccc(OC)c3[N+](=O)[O-])cc(OC)c1OC	-	0	16.9	-	0	0
CC(C)Cc1cc(C(=O)N2N=C(C(F)F)CC2(O)C(F)F)c2ccccc2n1 (centres undefined)	-	0	0	-	-	0
O=C(c1ccco1)N1CCN(c2ncnc3scc(-c4ccccc4)c23)CC1	-	0	39.8	-	0	0
COc1ccc(Nc2nc(N3CCCCC3)nc3ccccc23)c(OC)c1	-	0	9.0	-	0	0
c1ccc(C(Cc2nc(-c3ccncc3)no2)c2ccccc2)cc1	0	0	0	58	0	0
O=C(Nc1ccccc1)N(CCc1ccncc1)C1CCCCC1	0	0	0	0	-	0
Cc1ccc(Cl)cc1N1CCN(C(=O)COc2ccc(S(=O)(=O)NC(C)C)cc2)CC1	63.1	0	0	54.1	0	0
O=C1c2sc3nc4c(c(=O)n3c2C(=O)N1c1ccccc1)CCC4	0	0	35	0	0	0
N#CC1=C(N)C(C#N)(C#N)C(c2cccnc2)C2CC(c3ccccc3)CC=C12 (centres undefined)	-	5.9	1.6	-	0	44
COc1ccc(-c2nc3scc(-c4ccccc4)n3n2)cc1	0	0	31	0	0	0
CCOC(=O)c1[nH]c(C)c(C(=O)Nc2cc(Cl)ccc2C)c1C	0	0	24.5	88.3	0	0
Cc1nc2c3cc(Cl)ccc3n(CCN3CCCCC3)c2s1	-	0	26	-	0	49
CC(=O)c1cnc2c(-c3ccc(Cl)cc3)c(C)nn2c1C	-	27.8	0	-	-	0
Brc1cc2c(cc1/C=N/Nc1nc3ccccc3s1)OCO2	-	-	-	-	0	-
Cc1ccc(N(CC(=O)NCCc2ccccc2)S(=O)(=O)c2c(C)noc2C)cc1	-	0	0	-	0	0
CCNC(=O)CC1C(=O)N(c2ccc(C)cc2)C(=O)N1Cc1ccccn1 (centres undefined)	0	0	0	0	0	0
CCOc1ccc(NC(=O)c2cc3c(C)nc4ccccc4c3o2)cc1	-	0	29.8	-	0	0
Cc1cc(C(=O)COc2cccc(-n3cnnn3)c2)c(C)n1-c1ccccc1	0	0	0	0	0	0
COc1ccc(C)cc1NC(=O)CSc1nnc(COc2ccccc2)n1Cc1ccco1	76	0	0	0	0	0
COc1ccc(C2CC(c3ccccc3)=NN2C(=O)c2cccs2)cc1 (centres undefined)	-	-	-	-	0	-
CCc1c(C#N)c(SCc2c(C)noc2C)nc2c1C(=O)CC(C)(C)C2	63	0	0	-	-	0
CC/C(=N\NC(=O)CSCc1ccc(Cl)cc1)c1ccc2c(c1)OCCO2	-	-	-	-	0	-

Screens from PubChem.
